Values joined by “and” are separate entries in the source; they are usually repeats but may differ in a detail not shown here. Equal values may be shown once.
Assays:
CCRF-CEM = experiment: Antitumor activity against human CCRF-CEM cells after 48 hrs; assay type: functional
Outline: (§1)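 Tested in the NCI 60 human tumour cell line screen, with continuous drug exposure for 48 h. Values include LC50 derived from the screen.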

UACC-62 = experiment: Antitumor activity against human UACC62 cells after 48 hrs; assay type: functional; settings: UACC-62, 48 h
Outline: (§2)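 NCI 60 human tumour cell line screen; 48 h continuous drug exposure. Compounds tested as tri(methanesulfonate) salts, soluble in water and dilute buffers. Dilute solutions are light-sensitive and adsorb to glass or quartz.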

HT-29 = experiment: Antitumor activity against HT29 cells expressing mutated p53; assay type: functional, cell-based; settings: Homo sapiens
Outline: (§3)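 Compounds tested as tri(methanesulfonate) salts, soluble in water and dilute buffers. Human tumour cells carrying wild-type or mutated p53 were exposed for 5 days, and viability was read by MTT assay. GI50, TGI and LC50 were calculated from the MTT data. Values are means ± SD of at least three independent experiments, with coefficients of variation of 10–20%.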

[1] = Antitumor activity against human 10.05 cells expressing mutated p53; assay type: functional, cell-based; outline: as §3
MIA PaCa-2 = experiment: Inhibition of tumor growth in PaCa2 cells xenografted nu/nu mouse at 15 mg/kg; assay type: functional, Homo sapiens
Outline: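 PaCa-2 tumour fragments implanted on the flank of nu/nu mice, 10 per group. Intraperitoneal treatment, Q3Dx4, started 12 days post-inoculation at 80 mm3 tumour volume. Tumour growth inhibition measured.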

BT-549 = experiment: Antitumor activity against human BT549 cells after 48 hrs; assay type: functional; settings: BT-549, 48 h; outline: as §1
RKO = experiment: Antitumor activity against human RKO cells expressing wild type p53; assay type: functional; settings: read-out: LC50 (the source's name); outline: as §3
SNB-75 = experiment: Antitumor activity against human SNB75 cells after 48 hrs; assay type: functional; settings: SNB-75, 48 h; outline: as §2
ACHN = experiment: Antitumor activity against human ACHN cells after 48 hrs; assay type: functional; outline: as §1
RPMI-8226 = experiment: Antitumor activity against human RPMI-8226 cells after 48 hrs; assay type: functional; settings: RPMI-8226, 48 h; outline: as §1
HCT-116 [2] = experiment: Cell cycle arrest in HCT116 cells assessed as accumulation at Sub G1 phase at 50 nM after 72 hrs; assay type: functional, Homo sapiens
Outline: (§4)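 HCT116 cells exposed to 50 nM drug for 72 h, then cell-cycle distribution analysed. Sub-G1, G1, S and G2/M fractions reported as percent of cells, with untreated control cells for comparison.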

[3] = Antitumor activity against human NCI-H322 cells after 48 hrs; assay type: functional; settings: NCI-H322, 48 h; outline: as §1
SW-620 = experiment: Antitumor activity against human SW620 cells after 48 hrs; assay type: functional; settings: SW-620, 48 h; outline: as §2
NCI-H522 = experiment: Antitumor activity against human NCI-H522 cells after 48 hrs; assay type: functional; settings: NCI-H522, 48 h; outline: as §1
NCI = experiment: Antitumor activity against human NCI/ADR-RES cells after 48 hrs; assay type: functional; outline: as §1
SN12C = experiment: Antitumor activity against human SN12C cells after 48 hrs; assay type: functional; outline: as §1
HCT-116 [4] = experiment: Cell cycle arrest in HCT116 cells assessed as accumulation at G1 phase at 50 nM after 72 hrs; assay type: functional, Homo sapiens; outline: as §4
HCT-15 = experiment: Antitumor activity against human HCT15 cells after 48 hrs; assay type: functional; settings: HCT-15, 48 h; outline: as §1
T47D = experiment: Antitumor activity against human T47D cells after 48 hrs; assay type: functional; outline: as §2
HCT-116 [5] = experiment: Antitumor activity against human HCT116 cells expressing wild type p53; assay type: functional; settings: read-out: LC50 (the source's name); outline: as §3
HCT-116 [6] = experiment: Cell cycle arrest in HCT116 cells assessed as accumulation at S phase at 50 nM after 72 hrs; assay type: functional, Homo sapiens; outline: as §4
COLO 205 = experiment: Antitumor activity against human COLO205 cells after 48 hrs; assay type: functional; settings: COLO 205, 48 h; outline: as §1
ASPC1 = experiment: Antitumor activity against p53 null human ASPC1 cells; assay type: functional, cell-based
TK-10 = experiment: Antitumor activity against human TK10 cells after 48 hrs; assay type: functional; settings: TK-10, 48 h; outline: as §2
[7] = Apparent volume of distribution in NCR nu/nu mouse at 20 mg/kg, iv; assay type: ADME, organism-based; parameters: dose 20 mg/kg, route intravenous; settings: in vivo
Outline: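 Single i.v. dose of 20 mg/kg to ncr nu/nu mice and an F344 rat. Plasma concentrations followed over time and fitted by nonlinear regression to give distribution and elimination phases, AUC and apparent volumes of distribution. Detection limit 50 nM.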

SF-268 = experiment: Antitumor activity against human SF268 cells after 48 hrs; assay type: functional; settings: SF-268, 48 h; outline: as §1
CAKI-1 = experiment: Antitumor activity against human CAKI-1 cells after 48 hrs; assay type: functional; settings: CAKI-1, 48 h; outline: as §1
[8] = Growth inhibition of human Hep3B cells after 5 days by MTT assay; assay type: functional, Hep 3B2; settings: 120 h
Outline: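 MTT assay after 5 day continuous exposure. GI50, TGI and LC50 calculated from the MTT data. Means ± SD of at least three independent experiments; coefficients of variation 10-20%. Compounds used as tri(methanesulfonate) salts.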

SK-MEL-28 = experiment: Antitumor activity against human SK-MEL-28 cells after 48 hrs; assay type: functional; settings: SK-MEL-28, 48 h; outline: as §1
SF-295 = experiment: Antitumor activity against human SF295 cells after 48 hrs; assay type: functional; settings: SF-295, 48 h; outline: as §1
NCI-H23 = experiment: Antitumor activity against human NCI-H23 cells after 48 hrs; assay type: functional; settings: NCI-H23, 48 h; outline: as §1
Malme-3M = experiment: Antitumor activity against human MALME-3M cells after 48 hrs; assay type: functional; outline: as §1
SNB-19 = experiment: Antitumor activity against human SNB19 cells after 48 hrs; assay type: functional; settings: SNB-19, 48 h; outline: as §1
K562 = experiment: Antitumor activity against human K562 cells after 48 hrs; assay type: functional; outline: as §1
[9] = read-out: Log LC50 (the source's name) (converted)

Compound `COc1ccc2c(c1)c(=O)c1c(NCCCN3CCN(CCCN4C(=O)c5cccc6cc([N+](=O)[O-])cc(c56)C4=O)CC3)ccc3ncn2c31.CS(=O)(=O)O` has a GI50 (CCRF-CEM) of 4.07 nM, a CC50 (CCRF-CEM; [9]) greater than 1000 nM and a TGI (CCRF-CEM; read-out: Log TGI (converted)) of 97.7 nM. For the same compound, the GI50 (UACC-62) was 3.31 nM, the CC50 (UACC-62; [9]) was greater than 1000 nM and the TGI (UACC-62; read-out: Log TGI (converted)) was 55 nM. For the same compound, the IC50 (HT-29) was 80 nM, the IC50 [1] was 90 nM and the inhibition in vivo at 15 mg/kg (MIA PaCa-2) was 53.5%. It also gave a GI50 (BT-549) of 3.09 nM, a CC50 (BT-549; [9]) greater than 1000 nM and a TGI (BT-549; read-out: Log TGI (converted)) of 53.7 nM. It also gave a CC50 (RKO) of 25 nM, a GI50 (SNB-75) of 6.76 nM and a CC50 (SNB-75; [9]) greater than 1000 nM. It also gave a TGI (SNB-75; read-out: Log TGI (converted)) of 214 nM, a GI50 (ACHN) of 0.407 nM and a CC50 (ACHN; [9]) greater than 1000 nM. The TGI (ACHN; read-out: Log TGI (converted)) was 63.1 nM, the GI50 (RPMI-8226) was 4.07 nM and the CC50 (RPMI-8226; [9]) was greater than 1000 nM. The TGI (RPMI-8226; read-out: Log TGI (converted)) was greater than 1000 nM, the Activity (HCT-116 [2]) was 48% and the GI50 [3] was 5.89 nM. It also gave a CC50 [3, 9] greater than 1000 nM, a TGI ([3]; read-out: Log TGI (converted)) of 309 nM and a GI50 (SW-620) of 0.676 nM. For the same compound, the CC50 (SW-620; [9]) was greater than 1000 nM, the TGI (SW-620; read-out: Log TGI (converted)) was greater than 1000 nM and the GI50 (NCI-H522) was 4.17 nM. For the same compound, the CC50 (NCI-H522; [9]) was greater than 1000 nM, the TGI (NCI-H522; read-out: Log TGI (converted)) was 151 nM and the GI50 (NCI) was 24 nM. The CC50 (NCI; [9]) was greater than 1000 nM, the TGI (NCI; read-out: Log TGI (converted)) was greater than 1000 nM and the GI50 (SN12C) was 2.51 nM. It also gave a CC50 (SN12C; [9]) greater than 1000 nM, a TGI (SN12C; read-out: Log TGI (converted)) greater than 1000 nM and an Activity (HCT-116 [4]) of 22.6%. For the same compound, the GI50 (HCT-15) was 3.09 nM, the CC50 (HCT-15; [9]) was greater than 1000 nM and the TGI (HCT-15; read-out: Log TGI (converted)) was greater than 1000 nM. For the same compound, the GI50 (T47D) was 8.71 nM, the CC50 (T47D; [9]) was greater than 1000 nM and the TGI (T47D; read-out: Log TGI (converted)) was greater than 1000 nM. For the same compound, the CC50 (HCT-116 [5]) was 30 nM, the Activity (HCT-116 [6]) was 2.3% and the GI50 (COLO 205) was 6.31 nM. For the same compound, the CC50 (COLO 205; [9]) was greater than 1000 nM, the TGI (COLO 205; read-out: Log TGI (converted)) was greater than 1000 nM and the IC50 (ASPC1) was 70 nM. For the same compound, the GI50 (TK-10) was 13.5 nM, the CC50 (TK-10; [9]) was greater than 1000 nM and the TGI (TK-10; read-out: Log TGI (converted)) was greater than 1000 nM. For the same compound, the Vd [7] was 57 L/kg, the GI50 (SF-268) was 10.2 nM and the CC50 (SF-268; [9]) was greater than 1000 nM. It also gave a TGI (SF-268; read-out: Log TGI (converted)) greater than 1000 nM, a GI50 (CAKI-1) of 3.02 nM and a CC50 (CAKI-1; [9]) greater than 1000 nM. It also gave a TGI (CAKI-1; read-out: Log TGI (converted)) of 40.7 nM, a GI50 [8] of 2.5 nM and a CC50 ([8]; read-out: LC50 (the source's name)) of 50 nM. The GI50 (SK-MEL-28) was 5.5 nM, the CC50 (SK-MEL-28; [9]) was greater than 1000 nM and the TGI (SK-MEL-28; read-out: Log TGI (converted)) was 933 nM. For the same compound, the GI50 (SF-295) was 1 nM, the CC50 (SF-295; [9]) was greater than 1000 nM and the TGI (SF-295; read-out: Log TGI (converted)) was 79.4 nM. It also gave a GI50 (NCI-H23) of 20.4 nM, a CC50 (NCI-H23; [9]) greater than 1000 nM and a TGI (NCI-H23; read-out: Log TGI (converted)) greater than 1000 nM. For the same compound, the GI50 (Malme-3M) was 6.03 nM, the CC50 (Malme-3M; [9]) was greater than 1000 nM and the TGI (Malme-3M; read-out: Log TGI (converted)) was 95.5 nM. For the same compound, the GI50 (SNB-19) was 8.51 nM, the CC50 (SNB-19; [9]) was greater than 1000 nM and the TGI (SNB-19; read-out: Log TGI (converted)) was greater than 1000 nM. The GI50 (K562; Homo sapiens, K562, 48 h) was 1.74 nM and the TGI (K562; read-out: Log TGI (converted)) was 186 nM and > 1000 nM.

Source: ChEMBL document CHEMBL1138232, “Optimization of naphthalimide-imidazoacridone with potent antitumor activity leading to clinical candidate (HKH40A, RTA 502)” (J Med Chem, 2007)
